A selection: hits, their analogues and other compounds. The true share with any hit is near 4.6%.
OX1R antag-1: OX1R (HCRTR1) antagonists, primary screen, fluorescence, CHO/OX1R cells, Fluo-8 calcium, orexin A; Orexin/Hypocretin receptor type 1 (Homo sapiens), O43613; Fluo-8 calcium fluorescence; inhibition, % at 5 µM; hit rate 0.43% among 330,000;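 active means inhibition above its plate's threshold, mean inhibition of all tested compounds on the plate plus 3 SD, cut at about 37% in these data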;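 further: 0% = orexin A challenge wells and 100% = SB-334867-A antagonist wells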
Target sequence (O43613 whole entry, looked up): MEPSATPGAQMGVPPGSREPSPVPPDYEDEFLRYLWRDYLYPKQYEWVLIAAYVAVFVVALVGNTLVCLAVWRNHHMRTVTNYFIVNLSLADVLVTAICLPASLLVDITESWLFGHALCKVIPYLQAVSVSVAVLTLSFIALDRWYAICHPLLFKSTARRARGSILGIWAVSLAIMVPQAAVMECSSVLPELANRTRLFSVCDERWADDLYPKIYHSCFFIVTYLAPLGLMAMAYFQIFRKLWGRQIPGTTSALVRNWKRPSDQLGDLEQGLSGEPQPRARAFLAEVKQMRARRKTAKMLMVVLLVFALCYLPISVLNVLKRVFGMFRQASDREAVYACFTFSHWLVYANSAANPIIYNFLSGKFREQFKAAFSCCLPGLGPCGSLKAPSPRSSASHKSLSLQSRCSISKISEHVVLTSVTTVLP
CHO parental Ca: ATP-evoked calcium signal inhibitors, parental CHO, primary screen, counter-screen for OX1R antagonist project, cell-based, fluorescence, Fluo-8 calcium dye. parental CHO-K1, ATP-induced calcium, Fluo-8 fluorescence. hit rate 0.63% among 330,000. inhibition, % at 5.6 µM. AID 463079, 2010;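 active means inhibition above that plate's mean sample inhibition plus 3 SD, cut at about 26% in these data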;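 further: 0% = ATP-challenged DMSO wells and 100% = DMSO wells without ATP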
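Assay system: parental CHO cells; Read-out basis: percent inhibition of ATP-evoked calcium rise, normalized to controls; Benchmarks: ATP and no-ATP DMSO wells; Compound dosing: single nominal dose of 5.6 µM per compound; Signal: Fluo-8 calcium dye fluorescence; Also added: ATP as calcium-mobilizing challenge; Repeats: singlicate.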
TAAR1 antagonist: human TAAR1 antagonists, primary screen, Fluo-8 calcium fluorescence, CHO RD-HGA16 cells; antagonist; inhibition, % at 3 µM; hit rate 1.5% among 360,000; AID 624466, 2012;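 active means inhibition above a per-plate cutoff, the mean inhibition of test compounds on that plate plus 3 SD, cut at about 49% in these data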;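 further: 0% = DMSO plus EC80 beta-PEA response and 100% = DMSO alone without agonist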
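System: CHO RD-HGA16 cells bearing hTAAR1. Reagent: EC80 β-phenethylamine stimulus. Schedule: seeding 17-24 h prior, 75-min 37 °C, 30-min RT dye loading. Signal: Fluo-8 intracellular calcium dye fluorescence, real-time kinetic reads. Read-out: % inhibition from peak post-agonist over basal fluorescence ratio. Benchmarks: vehicle wells and EC80 agonist wells. Replicates: n of 1.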
TAAR1 agonist: human TAAR1 agonists, primary screen, Fluo-8 calcium fluorescence, CHO RD-HGA16 cells; Trace amine-associated receptor 1 (Homo sapiens), Q96RJ0; vehicle wells 0%, saturating PEA agonist 100%; activation, % at 3 µM; hit rate 0.99% among 360,000; AID 624467, 2012;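 active means activation above the mean activation of all test compounds in the run plus 3 SD, cut at about 38% in these data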
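Repeats: no replicates (n 1) | Material: CHO-derived RD-HGA16 cells with stable Gα16 and human TAAR1 | Technique: Kinetic Fluo-8 calcium fluorescence | Schedule: 17-24 h seeding, 75 min 37 °C dye, 30 min RT | Evaluation: % activation from peak over basal fluorescence ratio, DMSO-to-PEA scaled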
OX1R antag-2: antagonists of human orexin 1 receptor (OX1R); Orexin/Hypocretin receptor type 1 (Homo sapiens), O43613; OX1R-expressing cells, FRET antagonist read-out; inhibition, % at 6.6 µM; hit rate 1.8% among 330,000; AID 485270, 2010; in the data active means inhibition mostly above about 38%, no sharp cut-off; inactive means mostly below about 40%;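 further: 0% = agonist challenge alone and 100% = reference antagonist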
GPR7 antagonist: GPR7 receptor antagonists, primary screen, cell-based, fluorescence, single concentration | GPR7-expressing cells, fluorescence antagonist assay | hit rate 1.1% among 290,000 | Neuropeptides B/W receptor type 1 (Homo sapiens), P48145 | inhibition, % at 4.4 µM; in the data active means inhibition above about 16%, passing the limit was not always enough;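 further: cells stimulated with the agonist NPW; 0% = agonist with vehicle and 100% = vehicle without agonist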
Target sequence (P48145 whole entry, looked up): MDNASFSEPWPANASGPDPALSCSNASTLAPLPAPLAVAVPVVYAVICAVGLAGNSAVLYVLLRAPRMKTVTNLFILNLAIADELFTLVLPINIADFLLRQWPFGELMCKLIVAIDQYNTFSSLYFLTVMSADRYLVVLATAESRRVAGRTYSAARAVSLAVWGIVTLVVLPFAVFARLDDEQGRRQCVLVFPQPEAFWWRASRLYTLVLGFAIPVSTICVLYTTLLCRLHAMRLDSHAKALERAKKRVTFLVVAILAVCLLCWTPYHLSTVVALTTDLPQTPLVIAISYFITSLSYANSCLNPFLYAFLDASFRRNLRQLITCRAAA
TAAR1 nonsel count: nonselective antagonists in TAAR1 counter-screen cells, counter-screen for hTAAR1 antagonist project, cell-based, fluorescence, calcium; inhibition, % at 3 µM; AID 651780, 2012; hit rate 77% among 2,400; counterscreen cell line, antagonist mode; shares compounds with TAAR1 antagonist; in the data active means inhibition above about 22%;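 further: CHO-Ga16 host cells stimulated with ATP at an EC80 level; 0% = agonist EC80 plus vehicle and 100% = vehicle without agonist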
TAAR1 ant conf: human TAAR1 antagonists, retest of hits, confirmation, cell-based, fluorescence | AID 651785, 2012 | shares compounds with TAAR1 antagonist | hit rate 40% among 2,400 | TAAR1-expressing cells, fluorescence antagonist read-out | inhibition, % at 3 µM; in the data active means inhibition above about 49%;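 further: CHO-Ga16 host cells challenged with agonist PEA near its EC80; 0% = agonist at EC80 plus vehicle and 100% = vehicle with no agonist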
Ga16 ag counter-1: calcium activation in Ga16-expressing cells, counter-screen for TAAR1 antagonist project, cell-based, fluorescence; shares compounds with TAAR1 antagonist; agonist counterscreen; activation, % at 3 µM; hit rate 18% among 2,400; AID 651953, 2012; in the data active means activation above about 12%;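 further: 0% = vehicle wells and 100% = saturating stimulus response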
TAAR1 ag count: TAAR1 activation by candidate antagonists – cell-based, fluorescence, counter-screen for TAAR1 antagonist project; hTAAR1 cell line, agonist mode; hit rate 2% among 2,400; activation, % at 3 µM; shares compounds with TAAR1 antagonist; in the data active means activation above about 37%;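 further: CHO cells stably expressing TAAR1 with calcium dye readout; 0% = DMSO vehicle and 100% = full agonist response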
TAAR1 ag confirm: human TAAR1 agonists, retest of hits, confirmation, Fluo-8 calcium fluorescence, CHO RD-HGA16 cells. activation, % at 3 µM. hit rate 82% among 2,400. shares compounds with TAAR1 agonist. scaled: DMSO 0%, maximal phenethylamine 100%. AID 651783, 2012;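 active means activation above a cutoff set at the run's mean compound activation plus 3 SD, cut at about 39% in these data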
Ga16 ag counter-2: nonselective calcium mobilization agonists, CHO-Ga16 cells, counter-screen for hTAAR1 agonist project, cell-based, fluorescence, CHO-Ga16 parental line; Fluo-8 calcium fluorescence; normalized to maximal ATP response, DMSO zero; activation, % at 3 µM; shares compounds with TAAR1 agonist; hit rate 50% among 2,400;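 active means activation above the run cutoff, the mean activation over all tested wells plus 3 SD, cut at about 12% in these data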;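 further: 0% = DMSO wells and 100% = maximal ATP response on the peak over basal ratio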
TAAR1 desensitize: TAAR1 desensitization by agonist hits, confirmation, counter-screen for TAAR1 agonist project, cell-based, fluorescence, tachyphylaxis. shares compounds with TAAR1 agonist. CHO RD-HGA16 hTAAR1, Fluo-8 calcium, beta-PEA response inhibition. inhibition, % at 3 µM. hit rate 46% among 2,400;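 active means inhibition above the run cutoff, the mean inhibition of all test compounds plus 3 SD, cut at about 49% in these data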;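 further: beta-PEA stimulus applied at its EC80; loss of beta-PEA calcium signal after compound pretreatment read as receptor desensitization; 0% = DMSO with beta-PEA at EC80 and 100% = DMSO alone without agonist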
Ga16 nonsel ant: inhibition of ATP-evoked calcium response in CHO-Ga16 cells, counter-screen for TAAR1 agonist project, cell-based, fluorescence. CHO-Ga16 ATP-induced calcium, Fluo-8 fluorescence. shares compounds with TAAR1 agonist. hit rate 39% among 2,400. inhibition, % at 3 µM. AID 651952, 2012;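 active means inhibition above the plate's mean compound inhibition plus 3 SD, computed per plate, cut at about 22% in these data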;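 further: 0% = EC80 ATP with DMSO and 100% = DMSO wells without ATP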
An asterisk follows results filed as active; . = not tested or not shown.

SMILES	OX1R antag-1	CHO parental Ca	TAAR1 antagonist	TAAR1 agonist	OX1R antag-2	GPR7 antagonist	TAAR1 ag confirm	Ga16 ag counter-2	TAAR1 desensitize	Ga16 nonsel ant	others
COc1ccccc1CCn1cnc(Cc2ccccc2)c1C(C)C	.	.	48	54*	.	.	72*	6	59*	22*
CC1CCC(n2c(=S)[nH]c3ccccc3c2=O)CC1 (centres undefined)	-8	6	16	6	1	-14	.	.	.	.
CCCCc1c(-c2ccccc2F)ncn1CCc1ccccc1OC	.	.	60*	20	.	.	.	.	.	.	TAAR1 nonsel count=38*;TAAR1 ant conf=72*;Ga16 ag counter-1=18*;TAAR1 ag count=63*
C=C(C)c1cccc(C(C)(C)NC(=O)Nc2ccc(Cl)cn2)c1	-40	-26	9	-1	16	-4	.	.	.	.
O=C(CNC(=O)c1cccc(F)c1)N/N=C/C=C/c1ccccc1	-17	-14	.	.	6	-10	.	-1	.	5
CCOc1cc(NC(=S)NCCOC)c(OCC)cc1NC(=O)c1cccs1	-24	-18	-5	10	18	-7	.	.	.	.
CCN(CC)CCCN1C(=O)CSC1c1ccc([N+](=O)[O-])cc1 (centres undefined)	-13	-7	7	52*	58	4	1	2	9	4
CCOc1cccc(-c2c(C(=O)N/N=C/c3ccc(Br)cc3)nnn2-c2nonc2N)c1	-17	-11	37	102*	1	-2	97*	82*	58*	48*
O=C(CC1CC1)Nc1ccc2c(c1)[C@@H]1C[C@H](CC(=O)NC3CCCC3)O[C@@H](CO)[C@@H]1O2	.	.	86*	-1	.	.	.	.	.	.	TAAR1 nonsel count=-6;TAAR1 ant conf=5;Ga16 ag counter-1=1;TAAR1 ag count=5
O=C(NNC(=S)NCc1ccccc1)c1cccc([N+](=O)[O-])c1	-7	-1	-25	1	24	-4	.	.	.	.
CN(C)S(=O)(=O)c1cccc(CNCC2COc3ccccc3O2)c1 (centres undefined)	-15	-14	-13	59*	-4	10	88*	21*	34	2
COc1ccc(NC(=O)Nc2cccc3c2O[C@H](CN(C)C(=O)Nc2ccc4c(c2)OCO4)[C@@H](C)CN([C@H](C)CO)C3=O)cc1	-6	-17	65*	17	29	.	.	.	.	.	TAAR1 nonsel count=33*;TAAR1 ant conf=53*;Ga16 ag counter-1=5;TAAR1 ag count=6
COc1ccccc1N1CCN(C(=O)CSc2ncnc3scc(-c4ccccc4)c23)CC1	-26	-39	56*	3	30	-1	.	.	.	.	TAAR1 nonsel count=22*;TAAR1 ant conf=33;Ga16 ag counter-1=5;TAAR1 ag count=10
Cc1cc(-c2csc(N)n2)c(C)n1CCc1ccccc1	-4	-5	37	78*	12	-9	102*	11	89*	-3
COC(=O)C1=C(C)N(Cc2cccc(C(F)(F)F)c2)C(=NCC2CC2)NC1c1cccc(F)c1 (centres undefined)	.	.	97*	131*	.	.	104*	70*	92*	81*
Cc1ccc(NC(=O)c2ccc3nsnc3c2)c(Cl)c1	-2	-3	47	57*	16	-14	15	-1	11	1
Cc1ccc2cc(C3CC(c4cccs4)=NN3S(C)(=O)=O)c(Cl)nc2c1 (centres undefined)	-20	-18	-11	4	22	-5	.	.	.	.
Cc1cc(C(=O)NCCN2C(=O)S/C(=C\c3cccs3)C2=O)ccc1[N+](=O)[O-]	-6	2	57*	12	53	-2	.	.	.	.	TAAR1 nonsel count=38*;TAAR1 ant conf=47;Ga16 ag counter-1=10;TAAR1 ag count=7
COc1ccc(C2=NOC(Cn3nc(C(=O)NCc4ccco4)cc3-c3ccccc3)C2)cc1 (centres undefined)	-13	-9	66*	19	29	.	.	.	.	.	TAAR1 nonsel count=34*;TAAR1 ant conf=56*;Ga16 ag counter-1=9;TAAR1 ag count=6
O=C(NCc1cccs1)c1cc(-c2cccs2)on1	-10	-8	25	18	21	1	.	.	.	.
NNC(=O)c1ccc(COc2ccc3ccccc3c2)cc1	-2	-4	-12	72*	-11	-9	93*	51*	49*	23*
CCc1c(C(=O)NCCc2cccc(C)c2)[nH]c(C)c1C(C)=O	-19	-11	26	68*	10	10	53*	9	26	24*
CCOc1ccc2[nH]c(=O)c(CN(Cc3nnnn3Cc3ccco3)C3CCCCC3)cc2c1	-16	-21	54*	26	29	-9	.	.	.	.	TAAR1 nonsel count=28*;TAAR1 ant conf=58*;Ga16 ag counter-1=8;TAAR1 ag count=14
O=C(/C=C/c1cccc(Cl)c1)NCCc1ccccc1	-28	-10	-27	0	15	-1	.	.	.	.
CC(C)c1ccccc1NC(=S)NN(Cc1ccccc1)c1ccccc1	-32	-36	-6	3	15	-1	.	.	.	.
O=C(CCNC(=O)C1CCN(S(=O)(=O)c2ccccc2)CC1)Nc1cccc(C(F)(F)F)c1	-13	-3	11	3	5	-12	.	.	.	.
O=C1C(Nc2ccccc2)=C/C(=N/S(=O)(=O)c2cccs2)c2ccccc21	-21	-23	.	.	40	-6	.	.	.	.

Screens as filed in PubChem BioAssay.
